According to ChEMBL document CHEMBL1156515:
The source made the active and inactive calls. The calls are words filed in the database; no cut-off is given here.

Key:
HeLa [1] = assay: Effect on AMPK activation in HeLa cells at 1 uM after 5 mins by immunoprecipitate kinase assay; format: cell-based
Procedure, shortened: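 HeLa cells grown in Minimum Essential Eagle's Medium with 10% FBS, NEAA, penicillin and streptomycin. Cells were exposed for 5 min, with or without 1 h pretreatment with STO-609 (10 µg/ml). They were lysed in ice-cold NP-40 buffer, and AMPK activity was measured by immunoprecipitate kinase assay. Means ± SEM of duplicates, representative of 2 or more experiments.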

HeLa [2] = assay: Effect on acetyl-CoA carboxylase phosphorylation in HeLa cells at 1 uM after 5 mins by densitometry; format: cell-based
Procedure, shortened: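 HeLa cells grown in MEM with 10% FBS, NEAA and antibiotics. Cells were exposed for 5 min, with or without 1 h STO-609 (10 µg/ml) pretreatment, then lysed in NP-40 buffer. Lysates (10-30 µg protein) were Western blotted for phospho-ACC with ECL detection, and densitometry was given in arbitrary units. Means ± SEM of duplicates, representative of 2 or more experiments.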

Mus musculus [3] = organism: Mus musculus; assay: Effect on acetyl-CoA carboxylase phosphorylation in mouse embryonic fibroblasts expressing AMPK-alpha1+/+alpha2+/+ upto 300 uM after 4 hrs by Western blot
Mus musculus [4] = organism: Mus musculus; assay: Effect on acetyl-CoA carboxylase phosphorylation in wild type LKB1+/+ mouse longus muscle tissue at 100 uM by Western blot; format: tissue-based
Procedure, shortened: (§1)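 Extensor digitorum longus from overnight-fasted LKB1+/+ or muscle-specific LKB1−/− mice, mounted and incubated 1 hr at 37°C in KRB (pH 7.4, 2 mM pyruvate, gassed 95% O2/5% CO2) with compound (stock in DMSO); controls 0.1% DMSO. Muscles snap-frozen; lysates Western blotted for pT172 AMPK and pACC.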

Mus musculus [5] = organism: Mus musculus; assay: Effect on AMPK phosphorylation in wild type LKB1+/+ mouse longus muscle tissue at 100 uM by Western blot; format: tissue-based; procedure, shortened: as §1
Mus musculus [6] = organism: Mus musculus; assay: Effect on acetyl-CoA carboxylase phosphorylation in LKB1-/-mouse longus muscle tissue at 100 uM by Western blot; format: tissue-based; procedure, shortened: as §1
Hepatocyte = assay: Effect on acetyl-CoA carboxylase phosphorylation in wild type AMPK expressing mouse AMPK-alpha1+/+alpha2+/+ primary hepatocytes upto 200 uM after 4 hrs by Western blot; format: cell-based
Procedure, shortened: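 Primary hepatocytes from AMPKα1+/+α2+/+ mice exposed to compound concentrations up to 200 µM for 4 hr. Lysates immunoblotted with phosphospecific and total ACC antibodies.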

Mus musculus [7] = organism: Mus musculus; assay: Increase in acetyl-CoA carboxylase phosphorylation in TAK1+/+ mouse embryonic fibroblast at 100 uM after 1 hr by densitometry
Procedure, shortened: (§2)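 TAK1+/+ and TAK1−/− MEFs treated with 100 µM compound for 1 hr; lysates Western blotted and ACC phosphorylation quantified by densitometry in arbitrary units. Means ± SEM of duplicates, representative of 2 or more experiments.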

Mus musculus [8] = organism: Mus musculus; assay: Effect on AMPK phosphorylation in wild type LKB1+/+ mouse longus muscle tissue at 2 mM uM by Western blot; format: tissue-based
Procedure, shortened: (§3)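 EDL muscle from fasted LKB1+/+ or muscle-LKB1−/− mice, incubated 1 hr at 37°C in KRB pH 7.4 with 2 mM pyruvate, gassed 95% O2/5% CO2, with 2 mM AICAR. Lysates immunoblotted with phospho-Thr172 AMPK and phospho-ACC antibodies; ECL bands quantified by CCD imaging.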

Mus musculus [9] = organism: Mus musculus; assay: Effect on acetyl-CoA carboxylase phosphorylation in wild type LKB1+/+ mouse longus muscle tissue at 2 mM uM by Western blot; format: tissue-based; procedure, shortened: as §3
HeLa [10] = assay: Effect on AMPK phosphorylation in HeLa cells at 100 uM after 1 hr by immunoprecipitate kinase assay
Mus musculus [11] = organism: Mus musculus; assay: Effect on AMPK phosphorylation in LKB1-/- mouse longus muscle tissue at 2 mM uM by Western blot; format: tissue-based; procedure, shortened: as §3
HeLa [12] = assay: Effect on AMPK activation in HeLa cells at 100 uM after 1 hr by immunoprecipitate kinase assay; format: cell-based
Procedure, shortened: (§4)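 HeLa cells (MEM, 10% FBS, NEAA, penicillin/streptomycin) given 100 µM compound for 1 hr, with or without STO-609 (10 µg/ml) for 1 hr beforehand. Lysates in ice-cold NP-40 buffer; AMPK activity by immunoprecipitate kinase assay and Thr-172 phosphorylation by Western blot. Means ± SEM of duplicates, representative of 2 or more experiments.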

Rattus norvegicus [13] = organism: Rattus norvegicus; assay: Protection against dephosphorylation of rat AMPK incubated with protein phosphatase 2Calpha at 1 uM in presence of magnesium
Procedure, shortened: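 Purified rat liver AMPK incubated with recombinant protein phosphatase-2Cα (9 ng) plus 5 mM MgCl2 with or without 1 µM compound; remaining AMPK activity measured. Controls lacked Mg2+ or added 200 µM AMP.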

HeLa [14] = assay: Reduction of AMPK activation in HeLa cells at 100 uM after 1 hr in presence of STO-609 by immunoprecipitate kinase assay; format: cell-based; procedure, shortened: as §4
Mus musculus [15] = organism: Mus musculus; assay: Effect on AMPK phosphorylation in LKB1-/- mouse longus muscle tissue at 100 uM by Western blot; format: tissue-based; procedure, shortened: as §1
Mus musculus [16] = organism: Mus musculus; assay: Effect on acetyl-CoA carboxylase phosphorylation in mouse embryonic fibroblasts expressing AMPK-alpha1+/+alpha2+/+ upto 300 uM by Western blot
Procedure, shortened: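 MEFs from AMPKα1+/+/α2+/+ mice (DMEM, 10% FBS, NEAA, 1 mM pyruvate, antibiotics) given compound at graded concentrations up to 300 µM for 1 h. Lysates Western blotted for phospho- and total ACC, quantified by densitometry (arbitrary units). Means ± SEM of duplicates, representative of 2 or more experiments.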

[17] = molecular target: Serine/threonine-protein kinase pim-1 (Homo sapiens) (UniProt P11309); assay: Inhibition of PIM1 at 10 uM
Chain of Serine/threonine-protein kinase pim-1 (Homo sapiens) (P11309 whole entry, looked up): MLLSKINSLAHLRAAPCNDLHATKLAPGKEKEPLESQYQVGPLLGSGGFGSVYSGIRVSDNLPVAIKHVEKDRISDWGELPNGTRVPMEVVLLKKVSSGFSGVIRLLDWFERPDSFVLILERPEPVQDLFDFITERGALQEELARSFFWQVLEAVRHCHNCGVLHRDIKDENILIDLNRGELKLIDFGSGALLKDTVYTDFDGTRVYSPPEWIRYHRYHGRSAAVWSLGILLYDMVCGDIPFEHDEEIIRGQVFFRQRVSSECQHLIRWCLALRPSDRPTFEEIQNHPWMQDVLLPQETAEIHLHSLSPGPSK
Procedure, shortened: (§5)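 Single-concentration selectivity screen at 10 µM across a 76-protein-kinase panel, assayed per earlier methods. Duplicate assays; activity expressed as % of no-compound control ± standard deviation.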

Mus musculus [18] = organism: Mus musculus; assay: Effect on acetyl-CoA carboxylase phosphorylation in mouse embryonic fibroblasts expressing AMPK-alpha1+/+alpha2+/+ at 100 uM after 15 mins by Western blot
[19] = molecular target: Serine/threonine-protein kinase pim-3 (Homo sapiens) (UniProt Q86V86); assay: Inhibition of PIM3 at 10 uM; procedure, shortened: as §5
Mus musculus [20] = organism: Mus musculus; assay: Effect on acetyl-CoA carboxylase phosphorylation in mouse embryonic fibroblasts expressing AMPK-alpha1+/+alpha2+/+ at 100 uM upto1 hrs by Western blot
HeLa [21] = assay: Reduction of AMPK phosphorylation in HeLa cells at 100 uM after 1 hr in presence of STO-609 by immunoprecipitate kinase assay; format: cell-based; procedure, shortened: as §4
[22] = molecular target: 5'-AMP-activated protein kinase catalytic subunit alpha-1 (Rattus norvegicus) (UniProt P54645); assay: Effect on GST fused rat AMPKalpha1 (1-333) kinase activation in presence of recombinant CaMKKbeta by Western blot
Chain of 5'-AMP-activated protein kinase catalytic subunit alpha-1 (Rattus norvegicus) (P54645 whole entry, the tested form may be a part): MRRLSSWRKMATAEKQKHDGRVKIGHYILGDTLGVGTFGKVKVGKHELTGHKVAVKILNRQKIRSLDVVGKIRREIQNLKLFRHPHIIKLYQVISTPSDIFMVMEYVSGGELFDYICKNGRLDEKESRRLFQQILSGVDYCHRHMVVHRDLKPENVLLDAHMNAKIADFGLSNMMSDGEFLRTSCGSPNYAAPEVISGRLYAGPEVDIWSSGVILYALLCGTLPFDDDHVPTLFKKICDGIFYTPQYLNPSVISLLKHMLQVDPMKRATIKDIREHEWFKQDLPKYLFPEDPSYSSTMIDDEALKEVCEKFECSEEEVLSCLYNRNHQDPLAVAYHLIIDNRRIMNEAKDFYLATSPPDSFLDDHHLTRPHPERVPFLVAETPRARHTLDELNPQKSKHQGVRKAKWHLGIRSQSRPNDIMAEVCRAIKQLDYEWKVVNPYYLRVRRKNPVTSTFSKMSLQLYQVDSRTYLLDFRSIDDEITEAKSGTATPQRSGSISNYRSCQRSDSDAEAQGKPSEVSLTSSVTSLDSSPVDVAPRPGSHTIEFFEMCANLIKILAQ
Procedure, shortened: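 GST fusions of rat AMPKα1 kinase domain, with or without the autoinhibitory region, made in bacteria and glutathione-Sepharose purified. Pre-incubated with MgATP with or without recombinant human CaMKKβ to phosphorylate Thr-172. Activity then measured with or without 1 µM compound, or samples Western blotted with anti-GST and anti-pT172.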

Rattus norvegicus [23] = organism: Rattus norvegicus; assay: Effect on interaction between rat GST fused AMPK glycogen binding domain and glycogen at 0.5 uM
Procedure, shortened: (§6)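 β1 glycogen-binding domain (residues 65-182) fused to GST, expressed in E. coli BL21 and glutathione-purified. 2 µg incubated with bovine liver glycogen coupled to Sepharose in 50 mM Tris-HCl pH 7.5, 150 mM NaCl with compound. Load, supernatant and pellet anti-GST immunoblotted on infrared imager.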

Rattus norvegicus [24] = organism: Rattus norvegicus; assay: Effect on GST fused rat AMPKalpha1 T172D mutant kinase
HeLa [25] = assay: Reduction of acetyl-CoA carboxylase phosphorylation in HeLa cells at 100 uM after 1 hr in presence of STO-609 by densitometry; format: cell-based
Procedure, shortened: (§7)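 HeLa cells exposed to 100 µM compound for 1 hr, with or without a 1 hr pretreatment with STO-609 (10 µg/ml). Lysates Western blotted for phospho-ACC, quantified by densitometry in arbitrary units. Means ± SEM of duplicates; 2 or more experiments.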

HeLa [26] = assay: Effect on acetyl-CoA carboxylase phosphorylation in HeLa cells at 100 uM after 1 hr by densitometry; format: cell-based; procedure, shortened: as §7
HeLa [27] = assay: Effect on AMPK phosphorylation in HeLa cells at 100 uM after 1 hr by immunoprecipitate kinase assay; format: cell-based; procedure, shortened: as §4
Rattus norvegicus [28] = organism: Rattus norvegicus; assay: Effect on interaction between rat GST fused AMPK glycogen binding domain and glycogen at 5 uM; procedure, shortened: as §6
Mus musculus [29] = organism: Mus musculus; assay: Effect on acetyl-CoA carboxylase phosphorylation in LKB1-/-mouse longus muscle tissue at 2 mM uM by Western blot; format: tissue-based; procedure, shortened: as §3
[30] = molecular target: 5'-AMP-activated protein kinase catalytic subunit alpha-1 (Rattus norvegicus) (UniProt P54645); assay: Activation of rat AMPK alpha-1-alpha-2beta-1-gamma-1 kinase upto 5 uM in presence of saturating concentration of 200 uM AMP
Mus musculus [31] = organism: Mus musculus; assay: Increase in acetyl-CoA carboxylase phosphorylation in TAK1-/- mouse embryonic fibroblast at 100 uM after 1 hr by densitometry; procedure, shortened: as §2

In the case of `CC(O)[C@]1(C)CC[C@H]([C@]2(C)CC[C@@H](C[C@H](O)[C@H](C)[C@H](O)[C@H](C)/C=C/C[C@@H](C)C[C@@H](C)/C(O)=C/C(=O)[C@@H](C)C[C@@H](C)C[C@H](C)CCC(=O)O)O2)O1` (single isomer, unassigned), the Activity (HeLa [1]) was “Active” and the Activity (HeLa [2]) was “Active”.
In the case of `NC(=O)c1ncn([C@@H]2O[C@H](COP(=O)(O)O)[C@@H](O)[C@H]2O)c1N`, the Activity (Mus musculus [3]) was “Active”.
In the case of `N#Cc1c(O)c2c(-c3ccc(-c4ccccc4O)cc3)csc2[nH]c1=O`, the Activity (Mus musculus [4]) was “Active”, the Activity (Mus musculus [5]) was “Active” and the Activity (Mus musculus [6]) was “inactive”. For the same molecule, the Activity (Hepatocyte) was “Active”, the Activity (Mus musculus [7]) was “Active” and the Activity (Mus musculus [8]) was “Active”. For the same molecule, the Activity (Mus musculus [9]) was “Active”, the Activity (HeLa [10]) was “Active” and the Activity (Mus musculus [11]) was “inactive”. For the same molecule, the Activity (HeLa [12]) was “Active”, the Activity (Rattus norvegicus [13]) was “Active” and the Activity (HeLa [14]) was “Active”. For the same molecule, the Activity (Mus musculus [15]) was “inactive”, the Activity (Mus musculus [16]) was “Active” and the inhibition [17] was > 50%. The Activity (Mus musculus [18]) was “Active”, the inhibition [19] was > 50% and the Activity (Mus musculus [20]) was “Active”. The Activity (HeLa [21]) was “Active”, the Activity [22] was “inactive” and the Activity (Rattus norvegicus [23]) was “inactive”. For the same molecule, the Activity (Rattus norvegicus [24]) was “inactive”, the Activity (HeLa [25]) was “Active” and the Activity (HeLa [26]) was “Active”. For the same molecule, the Activity (HeLa [27]) was “Active”, the Activity (Rattus norvegicus [28]) was “inactive” and the Activity (Mus musculus [29]) was “inactive”. The Activity [30] was 1.4 and the Activity (Mus musculus [31]) was “Active”.
